Hits are enriched below; roughly 3.3% of the tested compounds scored in any of these assays.
STAT3 act – IL-6 driven STAT3 reporter potentiators, primary screen, U3A cells, luciferase, luminescence, MLSCN library. activation (% of control), % at 5.6 µM. IL-6 STAT3-luciferase reporter; 100% = signal with IL-6 EC80 alone. 190,000 compounds, 0.91% hits;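 active = activation above the screen-wide mean of compound activation plus 3 SD, cut at about 130% in these data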;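 note: 0% = background luminescence of wells with medium and substrate only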
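Material: STAT3-luciferase reporter U3A cells; Probe or stimulus: IL-6 (33 ng/mL); Incubation: compound pre-incubation 1 h before IL-6, then 6 h stimulation at 37 °C; Technique: luminescence from STAT3-driven luciferase reporter; Evaluation: % activation versus median of IL-6-stimulated wells; Controls: IL-6-only high control.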
AHR act – AHR activators, primary screen, cell-based, luminescence, luciferase reporter, human; AHR-responsive luciferase reporter cells; 320,000 compounds, 2.5% hits; Aryl hydrocarbon receptor (Homo sapiens), P35869; activation, % at 5 µM; AID 2796, 2010; in the data active = activation above about 47%;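 note: 0% = vehicle wells and 100% = reference agonist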
FXN GAA850 act – FXN promoter activators, primary screen, cell-based, luciferase luminescence, HEK293 lucGAA850 | HEK293 lucGAA850 FXN promoter luciferase reporter, 24 h; percent of 10 µM SAHA response | activation, % at 6 µM | 360,000 compounds, 0.56% hits | AID 540364, 2011;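 active = activation above the average of all compounds screened plus 3 SD, cutoff fixed separately per campaign, cut at about 7.5% in these data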;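 note: 0% = DMSO wells and 100% = 10 µM SAHA wells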
ABCB6 inh MLPCN – ABCB6 transporter inhibitors, primary screen, K562-ABCB6 cells, flow cytometry, MLPCN library; K562-ABCB6 porphyrin accumulation, 1 h; active compounds read low; fluorescence ratio to DMSO, % at 10 µM; 360,000 compounds, 0.19% hits;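 active = fluorescence ratio to DMSO below 75%, the collection mean minus 3 SD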;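 note: signal is porphyrin accumulated inside mitochondria; 100% equals median channel fluorescence of DMSO control wells; lower ratio means ABCB6 inhibition with less porphyrin fluorescence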
Target sequence (Q9NP58 whole entry, looked up): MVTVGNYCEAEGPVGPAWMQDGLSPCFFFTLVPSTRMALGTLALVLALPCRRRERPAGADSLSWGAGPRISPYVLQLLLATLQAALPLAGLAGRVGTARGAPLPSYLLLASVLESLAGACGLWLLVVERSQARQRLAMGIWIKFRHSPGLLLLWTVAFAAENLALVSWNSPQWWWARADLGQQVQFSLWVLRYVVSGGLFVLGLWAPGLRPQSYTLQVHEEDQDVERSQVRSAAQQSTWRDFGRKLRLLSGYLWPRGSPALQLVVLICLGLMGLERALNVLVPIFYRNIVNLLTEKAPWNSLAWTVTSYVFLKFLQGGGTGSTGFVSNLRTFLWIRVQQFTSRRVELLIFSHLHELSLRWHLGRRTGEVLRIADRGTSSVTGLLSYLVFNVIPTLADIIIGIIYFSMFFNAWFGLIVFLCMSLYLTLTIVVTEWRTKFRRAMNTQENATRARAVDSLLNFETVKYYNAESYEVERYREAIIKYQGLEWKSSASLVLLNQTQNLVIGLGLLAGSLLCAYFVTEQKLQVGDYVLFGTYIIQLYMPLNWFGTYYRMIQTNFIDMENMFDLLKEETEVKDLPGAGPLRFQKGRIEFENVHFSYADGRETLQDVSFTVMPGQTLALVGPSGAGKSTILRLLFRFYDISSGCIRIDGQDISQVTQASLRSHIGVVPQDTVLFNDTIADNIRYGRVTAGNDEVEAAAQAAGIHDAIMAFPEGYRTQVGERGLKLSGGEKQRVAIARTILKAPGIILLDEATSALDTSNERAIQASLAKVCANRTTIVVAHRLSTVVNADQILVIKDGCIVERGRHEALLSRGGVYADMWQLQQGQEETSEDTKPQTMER
AHR act confirm – AHR activators, confirmation, cell-based, luminescence, luciferase reporter, human; shares compounds with AHR act; human cells, AHR-responsive luciferase reporter; activation, % at 9 µM; 2,300 compounds, 87% hits; AID 2845, 2010; in the data active = activation above about 49%;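 note: HepG2 hepatoma cells carrying a DRE-driven firefly luciferase reporter; 0% = vehicle wells and 100% = reference agonist wells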
PXR counter – human PXR activators, counter-screen for AHR activator project, cell-based, luciferase luminescence. activation, % at 11.6 µM. AID 434939, 2010. shares compounds with AHR act. 2,300 compounds, 88% hits. cell-based PXR reporter; in the data active = activation above about 11%;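 note: human hepatoma DPX-2 cells expressing full-length human PXR; 0% = DMSO and 100% = reference agonist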
GAA30 FXN cntr – GAA30 FXN promoter activators, confirmation, counter-screen for GAA850 frataxin promoter activator project, cell-based, luminescence, HEK293, lucGAA30, triplicate | activation, % at 6 µM | HEK293 lucGAA30 FXN promoter luciferase, 24 h; DMSO = 0%, 5 µM ipriflavone = 100% | 1,900 compounds, 66% hits | shares compounds with FXN GAA850 act;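 active = mean activation above the mean of solvent-only control wells plus 3 SD, cut at about 22% in these data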;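 note: counterscreen of GAA850 promoter hits where activity marks nonselective or luminescence artifacts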
GAA850 confirm – FXN GAA850 promoter activators in reporter cells, confirmation, cell-based, luminescence, HEK293 lucGAA850, triplicate. shares compounds with FXN GAA850 act. HEK293 lucGAA850 FXN promoter luciferase reporter, 24 h; 100% = activation by SAHA. activation, % at 6 µM. 1,900 compounds, 86% hits. AID 588351, 2011;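 active = mean activation above a set limit taken from the primary screen, cut at about 8% in these data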;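 note: 0% = DMSO wells and 100% = 10 µM SAHA wells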
Starred values were filed as active, the others as inactive; nt = not tested or not shown.

SMILES	STAT3 act	AHR act	FXN GAA850 act	ABCB6 inh MLPCN	AHR act confirm	PXR counter	GAA30 FXN cntr	GAA850 confirm
CCOC(=O)CSc1c(-c2cccs2)[nH]c2ccccc12	103	23	1	103	nt	nt	nt	nt
c1cncc(CNc2cccc(-c3nc4ccccc4[nH]3)c2)c1	115	167*	8.5*	95	112*	137*	89*	28*
COc1cc(C(=O)N2CCN(S(=O)(=O)c3ccc(F)cc3)CC2)cc(OC)c1OC	99	1	-1	95	nt	nt	nt	nt
O=[N+]([O-])c1ccc(NCCc2ccccc2)c(Br)c1	nt	114*	nt	94	104*	12*	nt	nt
COc1ccccc1C(=O)Nc1cc(C)on1	nt	-1	3	97	nt	nt	nt	nt
N#Cc1ccc(NC(=O)Nc2ccc(Cl)cc2)cc1	97	-10	-5	87	nt	nt	nt	nt
c1ccc(-c2nnc3sc(-c4csc5c4CCCC5)nn23)cc1	107	97*	7	88	136*	38*	nt	nt
COc1cccc(C(N)c2nc(-c3csc4ccccc34)cs2)c1 (stereo not drawn)	nt	nt	-3	113	nt	nt	nt	nt
O=Nc1c(-c2c(O)[nH]c3cc(Br)ccc23)[nH]c2ccccc12	nt	133*	5	183	148*	22*	nt	nt
Fc1ccccc1/C=N/Nc1ncnc2nc[nH]c12	89	130*	11*	97	83*	40*	98*	47*
COc1ccc(COc2ncnc3ccc(Br)cc23)cc1F	nt	7	4	99	nt	nt	nt	nt
COc1ccc(-c2nc(-c3ccc(Br)o3)no2)cc1OC	104	-3	2	99	nt	nt	nt	nt
COC(=O)CCCn1cc(CN2CC(N3CCCCC3)CS2(=O)=O)nn1 (stereo not drawn)	nt	nt	nt	100	nt	nt	nt	nt
COc1cc(OC)cc(-c2nnc(SCC(=O)N3CCCCC3)o2)c1	101	83*	3	103	35	72*	nt	nt
CCC(=O)Nc1c(C(=O)Nc2ccc3c(c2)OCCO3)oc2ccccc12	77	87*	9.8*	95	19	30*	104*	32*
Cc1ccc(-n2ncc(Cl)c2C(=O)NC2CC2)cc1	111	90*	8.6*	92	136*	21*	110*	32*
Cc1ccc(S(=O)(=O)N2CCCCC2)cc1NS(=O)(=O)c1ccc(Cl)c(C(=O)O)c1	nt	nt	-1	97	nt	nt	nt	nt
NCC(c1ccccc1)c1c[nH]c2ccccc12 (stereo not drawn)	114	46	0	94	nt	nt	nt	nt
CCC(C)Oc1cc(-c2ccnc(Nc3cccc(Cl)c3)n2)ccn1 (stereo not drawn)	nt	114*	22*	103	72*	31*	40*	82*
COc1ccc(/C=C/c2nc(-c3ccccc3O)n[nH]2)cc1	99	94*	7.6*	105	46	6	94*	23*
O=C(COC(=O)c1n[nH]c2ccccc12)NCCc1ccccc1	nt	98*	-1	97	91*	19*	nt	nt
COc1ccc(Cl)cc1NC(=O)CSc1nc2[nH]ncc2c(=O)[nH]1	nt	nt	-1	96	nt	nt	nt	nt
Clc1cccc(-c2nc(-c3ccccn3)no2)c1	33	104*	-4	96	41	-2	nt	nt
CCCCNC(=O)CSc1nnc(Cc2ccccc2)n1CC	101	1	1	97	nt	nt	nt	nt
COc1ccc(OC)c2nc(-c3ccc4c(c3)OCO4)ccc12	nt	117*	9.5*	93	125*	46*	124*	44*
Cc1c(C(=O)NCc2cccnc2)sc2nc(-c3ccccc3)cn12	nt	12	5	99	nt	nt	nt	nt

High-throughput results (PubChem)
